# Bioassay records (PubChem)
# Shown are actives, neighbours in structure and some others; about 1.8% of the full set was active somewhere.
# HTRA1 inhibitor: inhibitors of human serine peptidase HTRA1; Q92743; recombinant HTRA1, FP-rhodamine activity-based probe, fluorescence polarization; inhibition, % at 5.96 µM; 340,000 tested, 0.5% active; in the data active = inhibition above about 36%;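 also: 0% = enzyme with DMSO and 100% = wells lacking enzyme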
# SIAE inh: inhibitors of human sialic acid acetylesterase SIAE. SIAE FP-Rh probe binding, fluorescence polarization. inhibition, % at 9.66 µM. 370,000 tested, 0.69% active. AID 1053197;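 active = inhibition above a cutoff: mean of compounds within the control limits plus 3 SD of those, cut at about 17% in these data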;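 also: 0% = plate median of compound wells and 100% = probe without SIAE protein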
# ARNT-TACC3 inh: disruptors of human ARNT/TACC3 interaction | AlphaScreen His-ARNT PAS-B/GST-TACC3 binding, luminescence; TACC3 fragment carries E629A point mutation | 390,000 tested, 0.66% active | Q9Y6A5 | inhibition, % at 9.99 µM;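 active = mean inhibition of replicates at least 50% and at least half of replicates each reaching 50%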;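 also: 0% = complete ARNT plus TACC3 wells and 100% = ARNT alone without TACC3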
# TCR-CD3 inh: inhibitors of human TCR-CD3 interaction; TAMRA-labeled TCR probe fluorescence, biochemical; inhibition, % at 9.4 µM; 360,000 tested, 0.37% active;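 also: recombinant mutant TCR 2C K166C tagged with TAMRA read by polarization; 0% = receptor in buffer alone and 100% = receptor with positive control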
# mABHD4 FP: inhibitors of mouse ABHD4. inhibition, % at 8.92 µM. Q8VD66. purified mABHD4, FP-Rh probe fluorescence polarization. 370,000 tested, 0.54% active;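 active = inhibition exceeding the mean over every tested compound plus 3 SD, cut at about 30% in these data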;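 also: 0% = plate median of compound wells and 100% = S159A mutant with DMSO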
# Target sequence (Q8VD66 whole entry, looked up): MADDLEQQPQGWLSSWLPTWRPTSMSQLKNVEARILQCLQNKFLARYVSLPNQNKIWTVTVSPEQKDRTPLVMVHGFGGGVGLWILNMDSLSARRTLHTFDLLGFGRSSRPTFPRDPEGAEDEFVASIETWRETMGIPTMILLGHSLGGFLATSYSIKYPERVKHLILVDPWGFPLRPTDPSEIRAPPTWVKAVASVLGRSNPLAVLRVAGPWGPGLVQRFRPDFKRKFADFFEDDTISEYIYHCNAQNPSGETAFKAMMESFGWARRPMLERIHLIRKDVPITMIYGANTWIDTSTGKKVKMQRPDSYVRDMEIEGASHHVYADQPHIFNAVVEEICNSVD
#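 Assay system: Wild-type mouse ABHD4 protein | Medium: HEPES pH 7.0 buffer, 150 mM NaCl, 0.01% Pluronic F-127 | Incubation: Enzyme–compound pre-incubation 45 min, then probe 60 min, both 25 °C | Technique: Fluorescence polarization with parallel and perpendicular emission, 525/598 nm | Evaluation: % inhibition of FP-Rh probe binding versus controls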
# HTRA1 conf: HTRA1 (human) inhibition, confirmation. shares compounds with HTRA1 inhibitor. recombinant HTRA1, FP-rhodamine activity-based probe, fluorescence polarization. inhibition, % at 5.96 µM. 1,600 tested, 66% active. AID 540248;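 active = mean inhibition over three repeats above a set limit taken from the earlier primary screen, cut at about 37% in these data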;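 also: 0% = HTRA1 with DMSO and 100% = wells lacking HTRA1; inhibitors block probe binding so polarization drops and inhibition rises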
# BSA probe FL: interferes with TAMRA-BSA probe, flagging TCR-CD3 hits | 1,200 tested, 10% active | shares compounds with TCR-CD3 inh | inhibition, % at 9.4 µM | TAMRA-labeled BSA probe fluorescence counterscreen | AID 652035; in the data active = inhibition above about 23%;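 also: 0% = buffer low control and 100% = reference high control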
# TCR-CD3 conf: TCR-CD3 interaction inhibition, confirmation. 1,200 tested, 48% active. TAMRA-labeled TCR probe fluorescence binding assay. shares compounds with TCR-CD3 inh. inhibition, % at 9.4 µM
# mABHD4 conf: confirmation of mouse ABHD4 inhibitors. shares compounds with mABHD4 FP. purified mABHD4, FP-Rh probe fluorescence polarization. 1,800 tested, 55% active. inhibition, % at 8.92 µM;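 active = mean inhibition across replicates above the hit cutoff set in the primary screen, cut at about 30% in these data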;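 also: 0% = wild-type ABHD4 with DMSO and 100% = catalytically dead S159A mutant with DMSO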
# SIAE inh conf: human SIAE inhibition, confirmation. inhibition, % at 9.66 µM. 2,300 tested, 13% active. AID 1117263. shares compounds with SIAE inh. SIAE FP-Rh activity-based probe, fluorescence polarization;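 active = mean inhibition of the replicates above the hit cutoff set in the primary screen, cut at about 17% in these data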;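 also: 0% = SIAE with DMSO and probe and 100% = probe without SIAE; inhibitors lower polarization as more probe stays unbound to SIAE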
# * hit, by the source's call; · = no result given. Rule as the data show it, unless noted: active = inhibition above about 19%; inactive = the rest.
SMILES,HTRA1 inhibitor,SIAE inh,ARNT-TACC3 inh,TCR-CD3 inh,mABHD4 FP,HTRA1 conf,mABHD4 conf,SIAE inh conf,others
Cc1cc(O)ccc1N=Cc1c(C(F)(F)F)[nH][nH]c1=O,104*,73*,·,84*,109*,5,11,3,BSA probe FL=30*;TCR-CD3 conf=14
CC1CCCCC1NC(=O)COC(=O)c1c2c(nc3ccccc13)/C(=C/c1ccco1)CC2 (stereo unspecified),81*,17,-28,10,38*,23,20,·,
O=S(=O)(c1ccc(F)cc1)N1CN(Cc2ccco2)c2nc3ccccc3nc21,46*,34*,5,46*,45*,1,-11,-2,BSA probe FL=9;TCR-CD3 conf=9
CNc1ccccc(-c2ccc3ccccc3n2)c1=O,38*,21*,36,9,36*,4,14,2,
O=C(CSc1nnc(-c2ccccn2)n1-c1ccccc1)Nc1ccc2c(c1)OCCO2,·,-4,·,·,-2,·,·,·,
O=C1C=CC2=C3c4cc(O)c(O)cc4CC3(O)COC2=C1O (stereo unspecified),45*,28*,27,88*,26,44*,·,4,BSA probe FL=12;TCR-CD3 conf=93*
COc1ccc(N)c2c1C(=O)c1ccccc1C2=O,38*,20*,40,4,44*,34,1,12,
O=C(Oc1ccc(Cl)c2cccnc12)N1CCCCC1,1,-2,0,7,3,·,·,·,
C[C@@H]1CN([C@H](C)CO)C(=O)Cc2cc(NC(=O)C3CCCCC3)ccc2O[C@@H]1CN(C)CC1CC1,·,·,-5,·,·,·,·,·,
C/C(CC(=O)N1CCCC1)=N\NC(=O)c1cc2ccccc2cc1O,48*,17*,·,6,36*,31,27,-1,
Cc1ccc2[nH]c(C)c(/C=N/Nc3nc4ccccc4s3)c2c1,49*,41*,-2,3,31*,53*,43*,17,
C[C@H](CO)N1C[C@H](C)[C@H](CN(C)C(=O)Nc2ccc(F)cc2)Oc2ccc(N(C)C)cc2CC1=O,·,·,2,·,·,·,·,·,
CCn1c(SCC(=O)Nc2cccc(C)c2)nc2ccccc2c1=O,-6,-7,-4,0,-5,·,·,·,
C[C@H]1CN([C@@H](C)CO)C(=O)c2cc(NS(=O)(=O)c3ccc(Cl)cc3)ccc2O[C@H]1CN(C)C,·,·,-11,·,·,·,·,·,
CCC(=O)NC(c1ccc(OC)c(OC)c1)c1cc(Cl)c2cccnc2c1O (stereo unspecified),52*,26*,8,-1,7,81*,·,11,
O=C(O)c1cccnc1Cl,0,9,22,-3,-1,·,·,·,
CCc1csc(N2[C@H](C#N)[C@@H](c3ccc(-c4ccc(F)cc4)cc3)[C@H]2CO)n1,·,·,13,·,·,·,·,·,
COc1cccc(S(=O)(=O)N[C@H]2C=C[C@@H](CC(=O)NCc3ccc(Cl)cc3)O[C@H]2CO)c1,·,·,1,·,·,·,·,·,
Cc1cc(SCC(=O)N/N=C/c2ccc(O)c(O)c2)c(C)cc1Br,77*,21*,-6,2,14,76*,·,-19,
O=C(CCN1CCCCC1)NCC[C@H]1CC[C@@H](NC(=O)c2ccc(F)cc2)[C@@H](CO)O1,·,·,-5,·,·,·,·,·,
Oc1ccc(NCc2ccccc2OCc2ccccc2)cc1,49*,39*,-7,26*,81*,25,27,5,BSA probe FL=0;TCR-CD3 conf=-1
N#CC(C#N)=C1C=C2C=C(N3CCCCCC3)CCC2CC1 (stereo unspecified),52*,28*,·,29*,-10,35,·,22*,BSA probe FL=20;TCR-CD3 conf=14
CNC[C@H]1Oc2ccc(NC(=O)C3CC3)cc2C(=O)N([C@@H](C)CO)C[C@H]1C,·,·,-1,·,·,·,·,·,
CCNc1ccc(Br)cc(C(=O)/C=C/c2ccccc2Cl)c1=O,64*,22*,5,0,37*,25,43*,10,
O=C(O)c1ccccc1NS(=O)(=O)c1ccc(NNC(=S)Nc2ccc(OC(F)F)cc2)c([N+](=O)[O-])c1,67*,8,33,2,72*,118*,140*,·,
SMILES,HTRA1 inhibitor,SIAE inh,ARNT-TACC3 inh,TCR-CD3 inh,mABHD4 FP,HTRA1 conf,mABHD4 conf,SIAE inh conf,others
C[C@H](CO)N1C[C@H](C)[C@@H](CN(C)Cc2ccc(Oc3ccccc3)cc2)Oc2c(NC(=O)Nc3ccccc3)cccc2C1=O,·,·,6,·,·,·,·,·,
C[C@@H]1CN([C@@H](C)CO)S(=O)(=O)c2ccc(C#C[C@@H](C)O)cc2O[C@H]1CN(C)Cc1ccccc1,·,·,-6,·,·,·,·,·,
COc1ccc(NC(=O)Nc2ccc3c(c2)[C@@H]2C[C@H](CC(=O)N(C)C)O[C@@H](CO)[C@@H]2O3)cc1,·,·,4,·,·,·,·,·,
O=C(N/N=C/c1ccc(O)cc1O)c1ccc(CN2C(=O)c3cccc4cccc2c34)cc1,38*,-15,-17,27*,-95,32,·,·,BSA probe FL=-35;TCR-CD3 conf=30*
S=C(Nc1ccc(N2CCOCC2)cc1)Nc1ccc2nc(-c3ccco3)c(-c3ccco3)nc2c1,48*,21*,15,9,38*,32,42*,5,
C[C@H]1CN([C@@H](C)CO)C(=O)Cc2cc(NC(=O)Nc3cccc4ccccc34)ccc2O[C@@H]1CN(C)C(=O)NC1CCCCC1,·,·,5,·,·,·,·,·,
COc1cccc(-c2ccc3n(c2=O)C[C@H]2[C@H](CO)[C@@H](C(=O)NC4CCC4)N(S(C)(=O)=O)[C@@H]32)c1,·,·,-18,·,·,·,·,·,
Cc1ccc(S(=O)(=O)Nc2nc3ccccc3nc2NCc2ccco2)cc1,43*,23*,10,67*,55*,-6,-5,2,BSA probe FL=-2;TCR-CD3 conf=3
Cc1cc2cc(CNC(=O)COc3ccccc3)ccc2n1C,45*,7,2,27*,32*,5,-7,·,BSA probe FL=14;TCR-CD3 conf=9
O=C1CC(N(O)c2ccccc2)C(=O)N1c1cc(Cl)cc(Cl)c1 (stereo unspecified),40*,12,2,25*,45*,36,10,·,BSA probe FL=3;TCR-CD3 conf=3
O=[N+]([O-])c1cc(Cc2ccccc2)cc(C=Nc2ccc(N3CCOCC3)cc2)c1O,29,·,-7,·,·,·,·,·,
O=C(CC1Nc2cccc3cccc(c23)NC1=O)Nc1ccccc1 (stereo unspecified),72*,23*,13,4,32*,2,42*,4,
